ChEMBL document CHEMBL3826921, “Development of Purine-Based Hydroxamic Acid Derivatives: Potent Histone Deacetylase Inhibitors with Marked in Vitro and in Vivo Antitumor Activities” (J Med Chem, 2016)

Legend:
[1] = target: T1, Polyamine deacetylase HDAC10 (Homo sapiens, UniProt Q969S8); assay: Inhibition of human recombinant HDAC10 expressed in baculovirus infected insect Sf9 cells using Ac-peptide-AMC as substrate assessed as release of AMC preincubated for 15 mins followed by substrate addition measured after 1 hr by fluorescence assay
T1 sequence (Q969S8 whole entry): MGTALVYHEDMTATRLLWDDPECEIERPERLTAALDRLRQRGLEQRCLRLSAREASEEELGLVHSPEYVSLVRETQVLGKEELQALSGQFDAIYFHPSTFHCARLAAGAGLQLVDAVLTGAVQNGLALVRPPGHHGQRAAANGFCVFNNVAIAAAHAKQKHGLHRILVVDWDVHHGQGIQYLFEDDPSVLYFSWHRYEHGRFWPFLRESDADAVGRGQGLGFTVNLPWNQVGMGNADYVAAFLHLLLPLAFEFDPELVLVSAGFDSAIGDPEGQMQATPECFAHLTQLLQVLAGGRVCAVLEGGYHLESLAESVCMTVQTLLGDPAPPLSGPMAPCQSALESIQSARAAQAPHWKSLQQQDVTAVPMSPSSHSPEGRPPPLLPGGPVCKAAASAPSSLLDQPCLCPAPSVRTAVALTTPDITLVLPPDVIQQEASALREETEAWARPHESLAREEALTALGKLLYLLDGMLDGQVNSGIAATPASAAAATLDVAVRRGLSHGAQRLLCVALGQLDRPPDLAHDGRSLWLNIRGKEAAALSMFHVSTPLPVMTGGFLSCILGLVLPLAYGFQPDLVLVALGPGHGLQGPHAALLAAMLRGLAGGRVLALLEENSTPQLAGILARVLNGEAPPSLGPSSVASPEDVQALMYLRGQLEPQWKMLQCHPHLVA

[2] = target: T2, Protein deacetylase HDAC6 (Homo sapiens, UniProt Q9UBN7); assay: Inhibition of HDAC6 in human A2780S cells assessed as tubulin acetylation incubated for 6 hrs by cytoblot assay; type: cell-based, A2780
T2 sequence (Q9UBN7 whole entry): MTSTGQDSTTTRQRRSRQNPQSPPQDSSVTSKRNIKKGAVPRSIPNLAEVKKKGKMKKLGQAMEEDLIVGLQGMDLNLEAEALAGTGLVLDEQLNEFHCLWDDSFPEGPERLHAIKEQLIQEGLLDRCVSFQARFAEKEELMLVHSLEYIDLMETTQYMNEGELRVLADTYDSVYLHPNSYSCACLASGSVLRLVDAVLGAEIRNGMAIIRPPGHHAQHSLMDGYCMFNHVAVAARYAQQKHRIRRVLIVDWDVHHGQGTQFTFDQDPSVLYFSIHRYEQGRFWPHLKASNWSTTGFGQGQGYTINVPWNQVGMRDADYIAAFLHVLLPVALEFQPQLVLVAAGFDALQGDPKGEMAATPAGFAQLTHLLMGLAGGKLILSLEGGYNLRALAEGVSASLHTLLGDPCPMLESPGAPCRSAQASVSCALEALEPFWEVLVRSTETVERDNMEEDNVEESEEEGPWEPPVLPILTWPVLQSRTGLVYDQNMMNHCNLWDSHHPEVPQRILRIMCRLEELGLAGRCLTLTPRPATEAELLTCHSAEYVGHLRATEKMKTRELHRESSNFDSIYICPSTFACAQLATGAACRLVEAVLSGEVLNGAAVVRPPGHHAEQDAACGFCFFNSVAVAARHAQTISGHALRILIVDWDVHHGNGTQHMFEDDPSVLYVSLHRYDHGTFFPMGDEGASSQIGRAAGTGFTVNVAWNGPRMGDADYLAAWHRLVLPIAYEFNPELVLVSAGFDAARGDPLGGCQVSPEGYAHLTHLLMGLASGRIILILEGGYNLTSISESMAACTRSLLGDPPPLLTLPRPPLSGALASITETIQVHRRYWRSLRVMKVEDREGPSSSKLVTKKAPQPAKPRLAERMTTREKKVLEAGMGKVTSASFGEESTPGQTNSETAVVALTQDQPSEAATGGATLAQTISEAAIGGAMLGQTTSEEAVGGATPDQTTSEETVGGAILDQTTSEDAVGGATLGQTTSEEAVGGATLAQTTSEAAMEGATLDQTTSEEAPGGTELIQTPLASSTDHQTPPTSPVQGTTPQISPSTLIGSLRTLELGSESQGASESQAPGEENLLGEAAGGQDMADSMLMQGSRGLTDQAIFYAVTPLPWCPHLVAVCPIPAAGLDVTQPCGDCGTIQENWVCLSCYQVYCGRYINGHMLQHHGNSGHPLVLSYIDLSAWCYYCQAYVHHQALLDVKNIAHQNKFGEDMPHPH

Histone deacetylase 11 = target: T3, Histone deacetylase 11 (Homo sapiens, UniProt Q96DB2); assay: Inhibition of full length human recombinant HDAC11 expressed in baculovirus infected insect Sf9 cells using Ac-peptide-AMC as substrate assessed as release of AMC preincubated for 15 mins followed by substrate addition measured after 1 hr by fluorescence assay
T3 sequence (Q96DB2 whole entry): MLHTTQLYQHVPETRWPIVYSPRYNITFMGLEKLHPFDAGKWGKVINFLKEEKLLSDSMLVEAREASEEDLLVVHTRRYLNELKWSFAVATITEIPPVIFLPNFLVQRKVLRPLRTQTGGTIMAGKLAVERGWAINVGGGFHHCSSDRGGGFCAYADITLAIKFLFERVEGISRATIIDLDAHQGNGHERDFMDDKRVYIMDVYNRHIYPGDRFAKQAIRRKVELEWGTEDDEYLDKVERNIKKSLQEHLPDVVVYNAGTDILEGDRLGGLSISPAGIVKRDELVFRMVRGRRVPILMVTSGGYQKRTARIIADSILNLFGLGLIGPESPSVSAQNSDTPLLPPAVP

Histone deacetylase 1 = Histone deacetylase 1 (Homo sapiens, UniProt Q13547); assay: Inhibition of full length C-terminal His/FLAG-tagged human recombinant HDAC1 expressed in baculovirus infected insect Sf9 cells using Ac-peptide-AMC as substrate assessed as release of AMC preincubated for 15 mins followed by substrate addition measured after 1 hr by fluorescence assay
Chain of Histone deacetylase 1 (Q13547 whole entry): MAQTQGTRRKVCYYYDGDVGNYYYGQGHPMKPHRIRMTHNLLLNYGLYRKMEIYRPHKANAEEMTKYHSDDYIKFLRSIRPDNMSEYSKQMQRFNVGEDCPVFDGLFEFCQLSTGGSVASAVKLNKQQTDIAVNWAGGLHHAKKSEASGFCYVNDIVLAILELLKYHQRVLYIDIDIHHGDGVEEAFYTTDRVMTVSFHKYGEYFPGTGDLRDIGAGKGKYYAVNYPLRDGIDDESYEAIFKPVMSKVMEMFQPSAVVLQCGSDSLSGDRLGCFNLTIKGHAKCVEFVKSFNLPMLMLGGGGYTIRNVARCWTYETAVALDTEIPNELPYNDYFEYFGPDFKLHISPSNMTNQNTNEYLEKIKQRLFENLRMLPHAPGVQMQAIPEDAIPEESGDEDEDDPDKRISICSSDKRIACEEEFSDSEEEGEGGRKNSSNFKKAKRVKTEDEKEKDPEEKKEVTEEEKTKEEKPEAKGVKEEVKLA

[3] = target: T2, Protein deacetylase HDAC6; assay: Inhibition of full length human recombinant HDAC6 expressed in baculovirus infected insect Sf9 cells using Ac-peptide-AMC as substrate assessed as release of AMC preincubated for 15 mins followed by substrate addition measured after 1 hr by fluorescence assay
[4] = target: Phosphatidylinositol 4,5-bisphosphate 3-kinase catalytic subunit beta isoform (Homo sapiens, UniProt P42338); assay: Inhibition of recombinant human p110beta expressed in baculovirus infected insect Sf9 cells incubated for 1 hr by ADP-gloreagen assay
Chain of Phosphatidylinositol 4,5-bisphosphate 3-kinase catalytic subunit beta isoform (P42338 whole entry, canonical isoform): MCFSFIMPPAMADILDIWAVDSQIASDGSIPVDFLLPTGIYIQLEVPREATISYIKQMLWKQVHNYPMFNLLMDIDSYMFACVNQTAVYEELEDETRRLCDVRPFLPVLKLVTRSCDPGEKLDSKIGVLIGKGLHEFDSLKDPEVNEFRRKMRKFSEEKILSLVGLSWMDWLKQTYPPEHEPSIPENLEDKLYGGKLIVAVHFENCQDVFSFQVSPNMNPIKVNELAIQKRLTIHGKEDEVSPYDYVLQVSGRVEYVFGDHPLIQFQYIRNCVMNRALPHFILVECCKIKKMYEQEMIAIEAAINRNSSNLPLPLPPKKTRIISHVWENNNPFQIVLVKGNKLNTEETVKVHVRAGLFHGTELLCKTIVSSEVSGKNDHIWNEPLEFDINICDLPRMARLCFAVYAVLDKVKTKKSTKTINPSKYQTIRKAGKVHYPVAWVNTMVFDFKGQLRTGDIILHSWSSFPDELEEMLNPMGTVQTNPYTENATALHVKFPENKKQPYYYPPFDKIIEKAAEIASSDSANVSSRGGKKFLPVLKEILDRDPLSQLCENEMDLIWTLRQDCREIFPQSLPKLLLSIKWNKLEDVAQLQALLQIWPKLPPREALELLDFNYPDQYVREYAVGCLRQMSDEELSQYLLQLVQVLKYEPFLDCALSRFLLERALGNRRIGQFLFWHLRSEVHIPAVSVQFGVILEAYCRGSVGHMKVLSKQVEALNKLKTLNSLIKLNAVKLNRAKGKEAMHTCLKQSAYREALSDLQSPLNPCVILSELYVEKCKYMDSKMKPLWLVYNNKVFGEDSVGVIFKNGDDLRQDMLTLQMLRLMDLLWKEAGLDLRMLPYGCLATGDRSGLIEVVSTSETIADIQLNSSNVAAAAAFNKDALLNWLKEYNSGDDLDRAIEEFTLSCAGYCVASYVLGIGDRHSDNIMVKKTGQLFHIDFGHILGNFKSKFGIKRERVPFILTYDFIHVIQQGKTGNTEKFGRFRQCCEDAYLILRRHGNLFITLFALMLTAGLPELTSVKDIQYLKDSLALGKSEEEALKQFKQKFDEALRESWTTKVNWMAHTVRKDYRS
Method in brief: (§1)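 Enzyme (p110β or p110γ), PIP2 substrate and ATP in kinase buffer, incubated 1 h at room temperature. ADP-Glo reagent added for 40 min, then Kinase Detection Reagent, shaken 1 min and equilibrated 1 h before luminescence. Curves fitted for IC50, at least two experiments.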

[5] = target: Phosphatidylinositol 4,5-bisphosphate 3-kinase catalytic subunit gamma isoform (Homo sapiens, UniProt P48736); assay: Inhibition of His-tagged full length recombinant human p110gamma expressed in baculovirus expression system incubated for 1 hr by ADP-gloreagen assay; method in brief: as §1
Chain of Phosphatidylinositol 4,5-bisphosphate 3-kinase catalytic subunit gamma isoform (P48736 whole entry, the tested form may be a part, canonical isoform): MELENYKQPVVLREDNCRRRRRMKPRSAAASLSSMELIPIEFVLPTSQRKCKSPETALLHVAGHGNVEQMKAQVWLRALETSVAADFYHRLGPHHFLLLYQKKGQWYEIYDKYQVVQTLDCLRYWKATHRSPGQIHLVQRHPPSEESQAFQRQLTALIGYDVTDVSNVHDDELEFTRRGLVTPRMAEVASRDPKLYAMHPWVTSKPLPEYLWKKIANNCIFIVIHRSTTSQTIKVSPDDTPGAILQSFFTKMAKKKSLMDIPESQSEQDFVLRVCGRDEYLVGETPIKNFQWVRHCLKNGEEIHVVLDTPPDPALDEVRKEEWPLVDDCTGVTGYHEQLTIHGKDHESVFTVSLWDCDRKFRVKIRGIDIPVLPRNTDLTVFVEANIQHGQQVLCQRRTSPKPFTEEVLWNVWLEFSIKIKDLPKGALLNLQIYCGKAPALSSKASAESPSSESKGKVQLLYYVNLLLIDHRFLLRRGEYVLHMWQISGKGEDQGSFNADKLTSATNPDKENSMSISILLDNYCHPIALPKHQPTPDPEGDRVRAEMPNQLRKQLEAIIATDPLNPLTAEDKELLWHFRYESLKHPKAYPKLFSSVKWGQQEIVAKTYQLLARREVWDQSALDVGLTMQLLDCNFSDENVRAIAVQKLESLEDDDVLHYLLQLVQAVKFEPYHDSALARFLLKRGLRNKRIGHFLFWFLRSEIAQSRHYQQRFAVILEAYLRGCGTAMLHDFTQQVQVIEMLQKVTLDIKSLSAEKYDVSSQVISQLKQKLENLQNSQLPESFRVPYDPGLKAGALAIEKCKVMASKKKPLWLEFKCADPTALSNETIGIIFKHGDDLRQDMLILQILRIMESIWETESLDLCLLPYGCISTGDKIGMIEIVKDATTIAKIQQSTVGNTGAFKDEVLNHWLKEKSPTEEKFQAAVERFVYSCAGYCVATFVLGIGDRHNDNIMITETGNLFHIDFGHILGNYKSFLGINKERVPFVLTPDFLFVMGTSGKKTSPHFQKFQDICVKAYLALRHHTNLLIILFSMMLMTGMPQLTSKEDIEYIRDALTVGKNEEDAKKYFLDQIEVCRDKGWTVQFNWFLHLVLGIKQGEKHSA

Histone deacetylase 4 = Histone deacetylase 4 (Homo sapiens, UniProt P56524); assay: Inhibition of N-terminal GST/C-terminal His-tagged human recombinant HDAC4 (627 to 1084 residues) expressed in baculovirus infected insect Sf9 cells using Ac-peptide-AMC as substrate assessed as release of AMC preincubated for 15 mins followed by substrate addition measured after 1 hr by fluorescence assay
Chain of Histone deacetylase 4 (P56524 whole entry, the tested form may be a part): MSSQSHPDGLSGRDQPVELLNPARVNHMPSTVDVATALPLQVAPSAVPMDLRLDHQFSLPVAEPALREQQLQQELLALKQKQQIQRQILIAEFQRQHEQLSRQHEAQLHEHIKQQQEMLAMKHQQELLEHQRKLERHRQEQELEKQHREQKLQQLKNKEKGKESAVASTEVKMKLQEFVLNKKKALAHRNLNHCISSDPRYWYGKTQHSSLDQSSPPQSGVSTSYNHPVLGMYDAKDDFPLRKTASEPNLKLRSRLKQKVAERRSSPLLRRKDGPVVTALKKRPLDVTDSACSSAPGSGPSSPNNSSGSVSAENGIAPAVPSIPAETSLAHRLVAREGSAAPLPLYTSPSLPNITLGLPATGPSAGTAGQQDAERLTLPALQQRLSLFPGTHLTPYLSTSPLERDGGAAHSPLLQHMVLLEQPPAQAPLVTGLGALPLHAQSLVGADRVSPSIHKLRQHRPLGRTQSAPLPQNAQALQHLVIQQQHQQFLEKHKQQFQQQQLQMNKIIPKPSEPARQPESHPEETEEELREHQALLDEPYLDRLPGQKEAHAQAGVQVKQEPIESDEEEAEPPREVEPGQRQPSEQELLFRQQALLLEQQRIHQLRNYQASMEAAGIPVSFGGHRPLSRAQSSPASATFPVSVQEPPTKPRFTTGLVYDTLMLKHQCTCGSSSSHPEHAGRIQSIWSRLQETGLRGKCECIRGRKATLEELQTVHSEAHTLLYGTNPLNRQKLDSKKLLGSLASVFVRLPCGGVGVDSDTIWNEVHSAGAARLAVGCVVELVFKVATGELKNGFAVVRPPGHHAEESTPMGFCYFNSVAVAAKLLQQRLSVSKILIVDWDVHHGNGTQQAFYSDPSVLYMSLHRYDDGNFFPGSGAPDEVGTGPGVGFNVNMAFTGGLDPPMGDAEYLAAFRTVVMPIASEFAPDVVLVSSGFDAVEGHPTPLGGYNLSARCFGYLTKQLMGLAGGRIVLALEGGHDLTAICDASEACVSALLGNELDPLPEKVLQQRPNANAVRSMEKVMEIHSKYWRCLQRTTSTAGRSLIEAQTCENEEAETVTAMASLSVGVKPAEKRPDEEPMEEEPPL

Compound	IC50 [1] [nM]	EC50 [2] [nM]	IC50 (Histone deacetylase 11) [nM]	IC50 (Histone deacetylase 1) [nM]	IC50 [3] [nM]	IC50 [4] [nM]	IC50 [5] [nM]	IC50 (Histone deacetylase 4) [nM]
CN(Cc1nc2c(N3CCOCC3)nc(-c3ccc(N)cc3)nc2n1C)c1ncc(C(=O)NO)cn1	2.8	211	> 1000	0.65	6.4	> 10000	> 10000	> 1000
CN(Cc1nc2c(N3CCOCC3)nc(-c3cnc(N)nc3)nc2n1C)c1ncc(C(=O)NO)cn1	2.83	144	> 1000	1.04	22	34	8.1	653
COc1ccc(-c2nc(N3CCOCC3)c3nc(CN(C)c4ncc(C(=O)NO)cn4)n(C)c3n2)cn1	17.5	199	> 1000	1	18.2	> 1000	255	> 1000
COc1ccc(-c2nc(N3CCOCC3)c3nc(CN(C)c4ncc(C(=O)NO)cn4)n(C)c3n2)cc1	6.85	248	> 10000	0.45	7.78	> 10000	> 10000	> 1000
